ChEMBL document CHEMBL3407413, “Repositioning proton pump inhibitors as anticancer drugs by targeting the thioesterase domain of human fatty acid synthase” (J Med Chem, 2015)
Activity calls are given as the source filed them. The rule behind the calls is not given here.

Key:
Fatty acid synthase [1] = biological target: T1, Fatty acid synthase (Homo sapiens, UniProt P49327); test: Inhibition of purified recombinant FASN TE activity (unknown origin) using 4-MUH as substrate preincubated for 30 mins before substrate addition measured after 1 hr by fluorescence assay
PANC-1 [2] = test: Inhibition of survival of human PANC1 cells after 10 to 14 days by crystal violet staining-based colony formation assay; format: functional, cell-based
Summary of the method: (§1)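 Cells seeded at 100/well (PANC-1, including stable vector- or wild-type FASN-transfected lines) or 200/well (BxPC-3) and grown 24 h. Then cultured continuously with PPIs or DMSO vehicle for 10–14 days, stained with crystal violet and colonies counted manually. Three independent experiments.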

PANC-1 [3] = test: Induction of apoptosis in human PANC1 cells assessed as cytoplasmic histone-associated DNA fragments after 72 hrs by ELISA method; format: functional, cell-based
BXPC-3 [4] = test: Induction of apoptosis in human BxPC3 cells assessed as PARP1 cleavage after 24 hrs by Western blot analysis; format: functional, cell-based
Summary of the method: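 Harvested and analysed by Western blot with an antibody specific to cleaved PARP-1; actin as loading control.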

BXPC-3 [5] = test: Effect on pH homeostasis in human BxPC3 cells assessed as change in intracellular pH at 12.5 to 100 uM after 72 hrs by pHrodo red dye-based fluorescence assay; format: functional, cell-based
Summary of the method: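 Loaded with pHrodo red intracellular pH dye and fluorescence read in-well. Fluorescence converted to pH using a calibration kit standard curve (fluorescence vs pH). Three independent experiments.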

BXPC-3 [6] = test: Effect on pH homeostasis in human BxPC3 cells assessed as change in extracellular pH at 100 uM after 72 hrs by pH metry; format: functional, cell-based
Summary of the method: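 Culture medium was collected, cleared of cell debris by centrifugation, and measured with a pH meter.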

PANC-1 [7] = test: Effect on FASN expression in human PANC1 cells at 12.5 to 200 uM after 30 mins by Western blot analysis; format: functional, cell-based
BXPC-3 [8] = test: Cytotoxicity against human BxPC3 cells by MTT assay in presence of 3.75 uM palmitate; format: functional, cell-based
BXPC-3 [9] = test: Induction of apoptosis in human BxPC3 cells in presence of 3.75 uM palmitate; format: functional, cell-based
PANC-1 [10] = test: Inhibition of survival of wild-type FASN overexpressing human PANC1 cells after 10 to 14 days by crystal violet staining-based colony formation assay; format: functional, cell-based; summary of the method: as §1
PANC-1 [11] = test: Inhibition of survival of vector-transfected human PANC1 cells after 10 to 14 days by crystal violet staining-based colony formation assay; format: functional, cell-based; summary of the method: as §1
Fatty acid synthase [12] = biological target: T1, Fatty acid synthase
Fatty acid synthase [13] = biological target: T1, Fatty acid synthase; remark: listed apart in the source
BXPC-3 [14] = test: Effect of survival of human BxPC3 cells at 3.75 uM by MTT assay; format: functional, cell-based
Summary of the method: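 BxPC-3 pancreatic cancer cells given the supplement alone; growth read by MTT assay against a DMSO control; n = 3.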

BXPC-3 [15] = test: Effect of FASN expression of human BxPC3 cells at 3.75 uM by Western blot analysis; format: functional, cell-based
Summary of the method: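 BxPC-3 pancreatic cancer cells given the supplement; FASN protein read by Western blot, with actin as the loading control.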

T1 sequence (P49327 whole entry): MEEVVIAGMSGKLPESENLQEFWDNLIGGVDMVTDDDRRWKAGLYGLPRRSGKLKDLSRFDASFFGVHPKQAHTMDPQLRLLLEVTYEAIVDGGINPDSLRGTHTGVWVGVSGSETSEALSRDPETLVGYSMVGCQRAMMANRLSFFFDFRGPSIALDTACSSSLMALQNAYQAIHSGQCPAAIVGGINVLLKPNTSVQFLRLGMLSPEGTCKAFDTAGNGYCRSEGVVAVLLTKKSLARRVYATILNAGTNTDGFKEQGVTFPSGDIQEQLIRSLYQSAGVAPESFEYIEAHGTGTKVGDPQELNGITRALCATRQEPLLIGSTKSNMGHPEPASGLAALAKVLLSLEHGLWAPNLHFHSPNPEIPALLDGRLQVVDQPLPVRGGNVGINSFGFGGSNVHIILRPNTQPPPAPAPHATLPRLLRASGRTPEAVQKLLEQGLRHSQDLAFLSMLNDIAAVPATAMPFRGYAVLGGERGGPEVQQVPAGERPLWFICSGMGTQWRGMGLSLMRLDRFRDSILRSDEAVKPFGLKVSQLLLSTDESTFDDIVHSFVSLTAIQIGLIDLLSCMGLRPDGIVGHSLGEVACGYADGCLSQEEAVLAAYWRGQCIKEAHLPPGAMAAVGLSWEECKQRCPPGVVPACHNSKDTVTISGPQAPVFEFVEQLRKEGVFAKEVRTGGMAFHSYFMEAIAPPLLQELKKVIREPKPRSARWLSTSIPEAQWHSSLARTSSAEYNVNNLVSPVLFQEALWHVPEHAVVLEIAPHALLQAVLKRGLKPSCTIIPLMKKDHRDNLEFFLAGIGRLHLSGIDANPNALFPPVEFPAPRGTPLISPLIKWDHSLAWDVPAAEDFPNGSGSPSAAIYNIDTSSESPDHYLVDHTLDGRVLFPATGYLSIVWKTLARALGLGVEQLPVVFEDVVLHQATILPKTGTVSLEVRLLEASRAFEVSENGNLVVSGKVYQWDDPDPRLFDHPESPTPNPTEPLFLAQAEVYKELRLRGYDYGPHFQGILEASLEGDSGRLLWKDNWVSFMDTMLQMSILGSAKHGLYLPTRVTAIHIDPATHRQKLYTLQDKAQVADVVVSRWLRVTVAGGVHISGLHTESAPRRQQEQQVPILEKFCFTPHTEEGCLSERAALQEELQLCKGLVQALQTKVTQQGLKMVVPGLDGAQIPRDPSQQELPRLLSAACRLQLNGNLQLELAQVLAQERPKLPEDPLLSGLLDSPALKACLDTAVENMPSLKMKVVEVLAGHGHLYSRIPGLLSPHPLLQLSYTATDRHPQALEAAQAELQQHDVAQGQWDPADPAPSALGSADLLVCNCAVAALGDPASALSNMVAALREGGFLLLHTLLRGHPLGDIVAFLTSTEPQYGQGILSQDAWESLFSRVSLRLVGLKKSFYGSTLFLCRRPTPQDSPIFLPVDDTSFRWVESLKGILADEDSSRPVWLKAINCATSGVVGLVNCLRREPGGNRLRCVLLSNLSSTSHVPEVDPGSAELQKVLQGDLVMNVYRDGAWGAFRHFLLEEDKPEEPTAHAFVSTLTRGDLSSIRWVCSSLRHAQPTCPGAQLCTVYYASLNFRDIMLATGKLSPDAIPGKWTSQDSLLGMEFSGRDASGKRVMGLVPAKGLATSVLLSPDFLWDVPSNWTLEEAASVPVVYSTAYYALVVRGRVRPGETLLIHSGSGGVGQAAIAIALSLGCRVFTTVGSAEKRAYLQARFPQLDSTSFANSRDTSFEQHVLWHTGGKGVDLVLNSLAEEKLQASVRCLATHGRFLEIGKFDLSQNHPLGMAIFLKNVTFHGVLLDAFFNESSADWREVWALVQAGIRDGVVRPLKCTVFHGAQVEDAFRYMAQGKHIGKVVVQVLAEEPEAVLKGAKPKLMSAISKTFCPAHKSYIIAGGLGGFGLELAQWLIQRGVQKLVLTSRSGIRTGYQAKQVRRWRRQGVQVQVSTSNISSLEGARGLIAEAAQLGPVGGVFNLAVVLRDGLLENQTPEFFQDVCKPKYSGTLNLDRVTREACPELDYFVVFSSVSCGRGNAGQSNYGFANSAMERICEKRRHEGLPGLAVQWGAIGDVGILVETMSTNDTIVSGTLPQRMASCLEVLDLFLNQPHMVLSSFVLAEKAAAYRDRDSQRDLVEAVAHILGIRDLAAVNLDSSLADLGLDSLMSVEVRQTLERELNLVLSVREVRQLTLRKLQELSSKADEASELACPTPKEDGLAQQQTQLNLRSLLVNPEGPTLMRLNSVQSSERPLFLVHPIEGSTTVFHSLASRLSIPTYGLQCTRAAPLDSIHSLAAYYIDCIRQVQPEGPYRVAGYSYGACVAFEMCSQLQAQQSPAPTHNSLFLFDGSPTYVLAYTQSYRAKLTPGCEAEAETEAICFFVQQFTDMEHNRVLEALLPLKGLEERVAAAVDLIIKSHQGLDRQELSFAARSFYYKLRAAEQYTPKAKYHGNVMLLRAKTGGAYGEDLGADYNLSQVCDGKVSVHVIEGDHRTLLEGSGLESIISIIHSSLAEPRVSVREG

Structure (SMILES)	IC50 (Fatty acid synthase [1])	Ki (Fatty acid synthase [1])	inhibition (PANC-1 [2])	Activity (PANC-1 [3])	Activity (BXPC-3 [4])	Activity (BXPC-3 [5])	Activity (BXPC-3 [6])	Activity (PANC-1 [7])	Activity (BXPC-3 [8])	Activity (BXPC-3 [9])	inhibition (PANC-1 [10])	inhibition (PANC-1 [11])	IC50 (Fatty acid synthase [12])	IC50 (Fatty acid synthase [13])	Activity (BXPC-3 [14])	Activity (BXPC-3 [15])
Cc1c(OCC(F)(F)F)ccnc1C[S+]([O-])c1nc2ccccc2[nH]1 (stereo unspecified) [LANSOPRAZOLE]	46.7 µM	5.3 µM	Dose-dependent effect	Dose-dependent effect	Dose-dependent effect	inactive	inactive	inactive	inactive	inactive	Active	inactive	93 µM	124 µM		
CCCCCCCCCCCCCCCC(=O)O															inactive	inactive
